Results on one compound are retold here after ChEMBL document CHEMBL1124171, “Ergolines as selective 5-HT1 agonists” (J Med Chem, 1988).

The test system of assay [1] is Rattus norvegicus. The assay can be described thus: Effect on serotonin in rat whole brain, after sc administration (0 mg/kg dose) (experiment 2). The class given is functional, organism-based. The method, boiled down: (§1)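 Drug was given sc in dilute HCl to male Wistar rats (~150 g), with decapitation 1 h later. Whole brains were frozen on dry ice and held at −15 °C. […] Results are mean ± SE, five rats/group, P < 0.05 versus vehicle control.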

Assay [2] concerns Rattus norvegicus. The assay can be described thus: Effect on serum corticosterone in serum of rats after sc administration (0.03 mg/kg dose) (experiment 1). Type of assay: functional, organism-based. The method, boiled down:
(§2)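 Male Wistar rats (~150 g) housed at 24 °C with lights 7 a.m.–7 p.m. Compound in dilute HCl given sc 1 h before decapitation. Serum corticosterone measured spectrofluorometrically, μg/100 mL. Five rats per group, mean ± SE. Significance set at P < 0.05 versus the vehicle control.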

The species entered for assay [3] is Rattus norvegicus. The assay can be described thus: Effect of […] on the elevation of serum corticosterone at a dose 100 ug/mL No pretreatment. Type of assay: functional, organism-based. The method, boiled down: (§3)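 Rats got p-chlorophenylalanine (300 mg/kg, ip) or no pretreatment. 24 h later, drug (0.3 mg/kg, sc, dilute HCl) or p-chloroamphetamine HCl (2.5 mg/kg, ip) was given, and rats were killed 1 h after. Serum corticosterone was measured spectrofluorometrically. Results are mean ± SE, five male Wistar rats/group.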

In assay [4] the test system is Rattus norvegicus. The assay can be described thus: Effect on 5-hydroxyindoleacetic acid in rat whole brain, after sc administration (0.3 mg/kg dose) (experiment 1). Type of assay: functional, organism-based. The method, boiled down:
as §1

Assay [5] concerns Rattus norvegicus. The assay is described as follows: Effect on serotonin in rat whole brain, after sc administration (0.03 mg/kg dose) (experiment 1). Type of assay: functional, organism-based. Put shortly: as §1
Assay [6] relates to Rattus norvegicus. The assay can be described thus: Effect of Metergoline on the elevation of serum corticosterone, after sc administration (0.3 mg/kg) No pretreatment. The class given is functional, organism-based. Put shortly:
(§4)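 Male Wistar rats (~150 g) received metergoline (3 mg/kg, ip) or no pretreatment. Drug was given sc in dilute HCl 1 h later, and rats were decapitated 1 h after that. Serum corticosterone was determined spectrofluorometrically. Results are mean ± SE, five rats/group, P < 0.05 versus the corresponding control.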

For assay [7], the system named is Rattus norvegicus. The assay is described as follows: Effect on homovanillic acid concentration in rat striatum, after 0.03 mg/kg sc administration. The class given is functional. As to conditions: route subcutaneous. The method, boiled down: (§5)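 Male Wistar rats (~150 g) were given drug or apomorphine HCl sc and decapitated 1 h later. Striatal DOPAC and HVA were quantified by LC with electrochemical detection. Results are mean ± SE, five rats/group, P < 0.05.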

Assay [8] has as its system Rattus norvegicus. The assay can be described thus: Effect of Metergoline on the elevation of serum corticosterone, after sc administration (0 mg/kg) No pretreatment. Type of assay: functional, organism-based. Put shortly:
as §4

Assay [9] concerns Rattus norvegicus. The assay is described as follows: Effect on serotonin in rat whole brain, after sc administration (1 mg/kg dose) (experiment 1). Type of assay: functional, organism-based.
Assay [10] deals with Rattus norvegicus. The assay is described as follows: Effect on concentration of 5HIAA in rat brain striatum after 0.3 mg/kg sc administration. Also on record: dose 0.3 mg/kg. Type of assay: functional, organism-based. Put shortly:
(§6)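 Male Wistar rats (~150 g) were injected sc with drug in dilute HCl and decapitated 1 h later. Hypothalamus and striatum were dissected and frozen on dry ice. […] Results are mean ± SE, five rats/group, P < 0.05.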

The test system of assay [11] is Rattus norvegicus. The assay can be described thus: Effect on 3,4- dihydroxyphenylacetic acid concentration in rat striatum, after 0.03 mg/kg sc administration. Type of assay: functional. As to conditions: route subcutaneous. The method, boiled down:
as §5

Assay [12] concerns Rattus norvegicus. The assay is described as follows: Effect on 5-hydroxyindoleacetic acid in rat whole brain, after sc administration (0.01 mg/kg dose) (experiment 2). The class given is functional, organism-based. The method, boiled down:
as §1

The species entered for assay [13] is Rattus norvegicus. The assay is described as follows: Effect of fluoxetine on the elevation of serum corticosterone, Fluoxetine pretreament. Type of assay: functional, organism-based. Put shortly: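 Rats got fluoxetine HCl (10 mg/kg, ip) or no pretreatment. 16 h later, drug (0.3 mg/kg, sc, dilute HCl) or p-chloroamphetamine HCl (2.5 mg/kg, ip) was given, with decapitation 1 h after. Serum corticosterone was measured spectrofluorometrically. Results are mean ± SE, five male Wistar rats/group, P < 0.05.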

Assay [14] concerns Rattus norvegicus. The assay can be described thus: Effect on serum corticosterone in serum of rats after sc administration (0.1 mg/kg dose) (experiment 1). The class given is functional, organism-based. Put shortly:
as §2

The subject of assay [15] is Rattus norvegicus. The assay is described as follows: Effect on concentration of serotonin in rat brain striatum after 0.3 mg/kg sc administration. The class given is functional, organism-based. Also on record: dose 0.3 mg/kg. Put shortly:
as §6

Assay [16] deals with Rattus norvegicus. The assay can be described thus: Effect of Metergoline on the elevation of serum corticosterone, after sc administration (1.0 mg/kg) Metergoline pretreament. Type of assay: functional, organism-based. Put shortly: as §4
Assay [17] deals with Rattus norvegicus. The assay is described as follows: Decreased accumulation of 5-hydroxytryptophan after decarboxylase inhibition in the hypothalamus of rat at a dose 0.3 mg/Kg, sc. Type of assay: functional, organism-based. Put shortly:
(§7)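 Male Wistar rats (~150 g) got drug sc in dilute HCl. NSD 1015 (100 mg/kg, ip) was given 30 min after drug and 30 min before decapitation. Hypothalamic 5-HTP was measured by LC with electrochemical detection. Results are mean ± SE, five rats per treated group and six controls; significance at P < 0.01.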

Assay [18] concerns Rattus norvegicus. The assay can be described thus: Effect on 5-hydroxyindoleacetic acid in rat whole brain, after sc administration (0.1 mg/kg dose) (experiment 1). The class given is functional, organism-based. Put shortly:
as §1

The test system of assay [19] is Rattus norvegicus. The assay is described as follows: Decreased accumulation of 5-hydroxytryptophan after decarboxylase inhibition in the hypothalamus of rat at a dose 0mg/Kg, sc. Type of assay: functional, organism-based. Put shortly: as §7
The species named for assay [20] is Rattus norvegicus. The assay is described as follows: Effect of […] on the elevation of serum corticosterone at a dose 100 ug/mL PCPA pretreated. The class given is functional, organism-based. Put shortly: as §3
In assay [21] the test system is Rattus norvegicus. The assay can be described thus: Effect on homovanillic acid concentration in rat striatum, after 0.3 mg/kg sc administration. The class given is functional. As to conditions: route subcutaneous. Put shortly:
as §5

The test system of assay [22] is Rattus norvegicus. The assay can be described thus: Effect on 3,4-dihydroxyphenylacetic acid concentration in rat striatum, after 0.3 mg/kg sc administration. The class given is functional. The following applies: route subcutaneous. Put shortly:
as §5

Assay [23] relates to Rattus norvegicus. The assay is described as follows: Effect on 5-hydroxyindoleacetic acid in rat whole brain, after sc administration (0 mg/kg dose) (experiment 2). Type of assay: functional, organism-based. The method, boiled down:
as §1

`C[C@@H]1C=C2c3cccc4c3[C@@H](CN4)C[C@H]2N(C)C1`: the Concentration with Rattus norvegicus [1] is 2.66 nM/g; in the assay on Rattus norvegicus [2] it was 6.5 nM/g; with Rattus norvegicus [4], 1.45 nM/g; in the assay with Rattus norvegicus [5], 2.8 nM/g; in the assay on Rattus norvegicus [9], 3.02 nM/g; in the assay on Rattus norvegicus [10] it was less than 2.38 mg/kg. For the same compound, the Concentration in the assay on Rattus norvegicus [12] worked out at 2.2 nM/g; in the assay on Rattus norvegicus [14], 33.8 nM/g; in the assay on Rattus norvegicus [15], 1.94 mg/kg; in the assay on Rattus norvegicus [17], 0.71 nM/g; in the assay on Rattus norvegicus [18], 1.45 nM/g; in the assay on Rattus norvegicus [19] it was 1.92 nM/g. Moreover, the Concentration with Rattus norvegicus [23] was found to be 2.2 nM/g. The Serum corticosterone in the assay listed under Rattus norvegicus [3] is 47.3 µg/mL; in the assay on Rattus norvegicus [6] it was 46.6 µg/mL; in the assay on Rattus norvegicus [8], 4.3 µg/mL; in the assay listed under Rattus norvegicus [13], less than 61.2 µg/mL; in the assay with Rattus norvegicus [16] it was 61.2 µg/mL; in the assay listed under Rattus norvegicus [20] it was 42 µg/mL. In addition, the Homovanillic acid concentration with Rattus norvegicus [7] was 2.89 nM/g; with Rattus norvegicus [21], 3.27 nM/g. The DOPAC concentration was 3.81 nM/g in the assay with Rattus norvegicus [11] and 4.62 nM/g with Rattus norvegicus [22].
